# PvdQ acylase: P. aeruginosa PvdQ acylase inhibition. inhibition, % at 10 µM. purified PvdQ acylase, fluorescence plate reader. 340,000 compounds, 0.063% hits; in the data active = inhibition above about 30%, passing the limit was not always enough;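 note: 0% = vehicle neutral wells and 100% = reference inhibitor wells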
# VIM-2 inh: inhibitors of Pseudomonas aeruginosa VIM-2 metallo-beta-lactamase; 290,000 compounds, 0.89% hits; inhibition, % at 5.6 µM; AID 1527; purified VIM-2, nitrocefin hydrolysis, epi-absorbance fluorescence;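 active = inhibition above the mean of all tested compounds plus 3 SD, cutoff set per screening run, cut at about 7.5% in these data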;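 note: red hydrolysis product quenches plate fluorescence so inhibitors raise well fluorescence; 0% = enzyme with DMSO and 100% = DMSO without enzyme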
# PHOSPHO1 inh: inhibitors of human PHOSPHO1 phosphatase | Q8TCT1 | recombinant PHOSPHO1, absorbance phosphatase assay | inhibition, % at 13.3 µM | 290,000 compounds, 1.1% hits | AID 1565; in the data active = inhibition above about 60%
# Target sequence (Q8TCT1 whole entry, looked up): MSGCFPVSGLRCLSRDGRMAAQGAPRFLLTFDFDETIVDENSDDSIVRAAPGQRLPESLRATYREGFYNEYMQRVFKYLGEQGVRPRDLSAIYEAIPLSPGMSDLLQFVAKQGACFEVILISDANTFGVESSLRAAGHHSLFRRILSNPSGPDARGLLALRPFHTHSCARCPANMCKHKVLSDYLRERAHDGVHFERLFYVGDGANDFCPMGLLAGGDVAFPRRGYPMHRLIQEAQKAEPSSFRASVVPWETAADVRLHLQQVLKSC
# CR mimetic SO: caloric restriction mimetics inhibiting age-related superoxide in yeast; 330,000 compounds, 0.18% hits; superoxide response (% of plate mean), % at 10 µM; S. cerevisiae aged cells, superoxide DHE fluorescence; active compounds read low; AID 2690;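 active = superoxide response under a set limit, about three screen SD below normal, cut at about 65% in these data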;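 note: yeast aged for seven days with compound at 30 °C before DHE staining; 100% = average MFI of all compound-treated wells on the plate with controls excluded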
# IMP-1 inhibitor: blocks Pseudomonas aeruginosa IMP-1 metallo-beta-lactamase; purified IMP-1, nitrocefin hydrolysis, epi-absorbance fluorescence; inhibition, % at 5.6 µM; 290,000 compounds, 0.45% hits; AID 1556;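 active = inhibition above the mean plus 3 SD of all compounds in the same screening run, cut at about 4.5% in these data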;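 note: 0% = IMP-1 with DMSO and 100% = DMSO wells lacking enzyme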
#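 Assay system: purified recombinant IMP-1 beta-lactamase. Input: IMP-1 0.2 nM before substrate addition. Buffer or medium: Zinc- and detergent-supplemented HEPES buffer, pH 7.1. Schedule: 25 °C, 15 min preincubation, 25 min reaction. Signal: Epi-absorbance fluorescence, 480 nm excitation, 530 nm emission. Evaluation: percent inhibition from optical density relative to buffer-blank wells.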
# CR mimetic CP: confirmation of caloric restriction mimetics inhibiting yeast age-related superoxide. 850 compounds, 1% hits. S. cerevisiae aging, superoxide DHE fluorescence; active compounds read low. superoxide response (% of plate), % at 10 µM. AID 434994. shares compounds with CR mimetic SO;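 active = superoxide signal below 65% of the plate average of sample wells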;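 note: cells aged with compound for 7 days at 30 degrees C before staining; 100% equals mean DHE fluorescence of all compound wells on the plate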
# DHE fluor count: counter-screen for compounds affecting DHE oxidation and fluorescence in yeast; shares compounds with CR mimetic SO; S. cerevisiae BY4741, flow cytometry; active compounds read low; fluorescence response, % at 10 µM; 850 tested, under 10 active; AID 435000;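 active = fluorescence response below 15%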;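 note: percent of the mean fluorescence averaged over all compound wells on the plate; lower means stronger quenching of DHE signal or ROS scavenging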
# An asterisk follows results filed as active; x = no result given. A selection: hits, their analogues and other compounds. The true share with any hit is near 2.2%.
SMILES,PvdQ acylase,VIM-2 inh,PHOSPHO1 inh,CR mimetic SO,IMP-1 inhibitor,CR mimetic CP,DHE fluor count
O=C(CCCOc1ccccc1)Nc1ccc(Cl)cn1,-4,-1,2,58*,-3,96,89
O=C(COc1ccc2ccc(=O)oc2c1)Nc1cccc(S(=O)(=O)N2CCCCC2)c1,-14,x,x,85,x,x,x
O=C(NCCc1ccccc1)C(=O)NCC1OCCCN1S(=O)(=O)c1cc(F)ccc1F (configuration not stated),11,0,28,97,-1,x,x
COCCN1Cc2cc3cc(C)ccc3nc2SC1=Nc1cccc(OC)c1,13,-3,-5,101,-1,x,x
CCC(C)c1ccc(OCC(=O)Nc2ccc3c(c2)C(=O)NC3=O)cc1 (configuration not stated),-13,-1,41,105,0,x,x
CCCC[C@@H]1CCCO[C@@](C(=O)NCc2ccccn2)(C(F)(F)F)C1,9,x,x,102,x,x,x
O=C(CNCc1ccc(Cl)cc1)Nc1cc(S(=O)(=O)N2CCCC2)ccc1Cl,-12,x,x,x,x,x,x
COc1cccc(CCNC(=O)CCc2nnc(-c3cc(C)oc3C)o2)c1,1,-1,40,90,-3,x,x
O=[N+]([O-])c1ccc(N2CCN(c3ccc(F)cc3)CC2)cc1,11,0,31,101,-1,x,x
COc1cc(N=c2ssnc2Cl)cc(OC)c1OC,-2,-4,-67,93,-4,x,x
NS(=O)(=O)c1ccc(CCNC(=O)C(=O)NCC2OCCN2S(=O)(=O)c2cc(F)ccc2F)cc1 (configuration not stated),-10,-3,31,63*,-1,97,101
COc1ccc(N2CCN(C(=O)c3cccnc3)CC2)c([N+](=O)[O-])c1,0,-2,12,98,-1,101,94
COc1ccc(S(=O)(=O)N2CCCC2CNC(=O)C(=O)NCc2ccccc2Cl)cc1 (configuration not stated),-5,x,x,86,x,x,x
Cc1cc(Nc2ccccc2)c2c([N+](=O)[O-])ccc(C)c2n1,1,1,-24,74,-5,x,x
CCn1c(SCC(=O)Nc2ccc(OC)c(OC)c2)nnc1-c1cccs1,-13,0,6,97,-3,119,105
Cc1c(NS(=O)(=O)c2cccc(C(=O)OCC(=O)c3ccc(Cl)cc3)c2)c(=O)n(-c2ccccc2)n1C,-5,x,x,x,x,x,x
OCC1OC(n2cnc3c(NCc4ccccc4O)ncnc32)C(O)C1O (configuration not stated),-3,x,x,x,x,x,x
COc1ccc2nc3ccccc3nc2c1N,2,-1,42,49*,-3,57*,94
COc1cc(NC(=O)CSc2nnc3n2C(C)(C)Cc2ccccc2-3)cc(OC)c1,12,-4,23,65*,-2,102,107
CSc1ncc(Cl)c(C(=O)Nc2cccc3ccccc23)n1,2,-3,-7,98,-3,x,x
CSc1ncc(Cl)c(C(=O)Nc2ccccc2Br)n1,-20,0,32,103,-4,105,108
CC(C)[C@H](NC(=O)CCCn1nnc2ccccc2c1=O)C(=O)O,-9,1,4,96,-3,x,x
C=CCSc1nnc(-c2ccc([N+](=O)[O-])cc2)o1,20,-3,-17,64*,-2,106,91
O=C1N=C2N(CCN3CCCCC3)c3ccccc3N2/C1=C\c1ccc([N+](=O)[O-])o1,x,-1,-1,x,-4,x,x
COCCCN1C(=O)N(c2ccccc2)C(=O)C1CC(=O)Nc1ccc(F)cc1 (configuration not stated),-8,-1,26,62*,0,95,90
SMILES,PvdQ acylase,VIM-2 inh,PHOSPHO1 inh,CR mimetic SO,IMP-1 inhibitor,CR mimetic CP,DHE fluor count
CCc1nonc1NC(=O)c1oc2c(C)c(C)ccc2c1C,-13,0,22,43*,0,98,89
CCCNS(=O)(=O)c1ccc(NC(=O)c2cccnc2)cc1,-14,2,-7,58*,-1,115,107
CCCCNC(=O)/C(C#N)=c1\s/c(=C\c2ccccc2OC(F)F)c(=O)n1CCCOC,-2,-3,-19,65*,0,118,104
CCOC(=O)CC1C(=O)NCCN1C(=O)c1cc2c(=O)n3ccccc3nc2s1 (configuration not stated),x,5,-1,110,-4,x,x
Cc1ccc(C)c(OCCC(=O)Nc2cccc(S(=O)(=O)N3CCCCC3)c2)c1,-7,x,x,105,x,x,x
CCc1ccc(OC(=O)c2cccnc2)cc1,4,1,23,99,-2,x,x
COc1ccc(-c2oc3ccccc3c2C(=O)OCc2ccccc2)cc1,-24,-1,-24,104,-3,x,x
O=C(CSc1ccc(-c2ccccn2)nn1)Nc1ccc(F)c(F)c1,-7,-4,56,99,-4,137,115
CCn1c(SCC(=O)Nc2cc(OC)c(OC)c(OC)c2)nnc1-c1cccs1,3,-2,41,95,-3,x,x
CCN(CC)c1ccc(C(=C2C=CC(=[N+](CC)CC)C=C2)c2ccc(S(=O)(=O)O)cc2S(=O)(=O)[O-])cc1,-2,x,x,x,x,x,x
COc1ccc(CNC(=O)COc2ccc(S(=O)(=O)N3CCOCC3)cc2C)cc1,-15,0,20,100,-2,x,x
NC(=O)CSc1nnc(-c2ccc(O)cc2)n1Cc1ccco1,-15,-4,2,88,-1,x,x
CC(=O)c1cccc(NC(=O)CSc2n[nH]c(=O)n2C2CC2)c1,3,x,x,102,x,x,x
Cc1ccc(CNC(=O)Cn2nnc(C(=O)Nc3cc(C)ccc3C)c2N)cc1,-9,0,27,57*,-1,99,105
CCOc1ccc(NC(=O)CN2CCN(CC(=O)Nc3ccc(OC)cc3OC)CC2)cc1,-7,2,26,62*,-1,107,106
c1csc(-c2noc(CN3CCc4sccc4C3)n2)c1,-10,-1,21,89,-2,x,x
CC(C)c1ccc(NC(=O)CN2CCN(c3ccccn3)CC2)cc1,14,-1,20,85,-1,89,93
COc1ccc(CNC(=O)CNC(=O)c2ccc(C(C)(C)C)cc2)cc1OC,17,2,42,62*,1,104,89
COc1ccc(C(=O)NCC(=O)OCC(=O)NC(=O)c2ccc(C(C)(C)C)cc2)cc1OC,-3,x,x,145,x,x,x
COc1ccc(NC(=O)c2cccc(S(=O)(=O)N3CCCCCC3)c2)cc1,-8,-3,4,85,-3,x,x
CCCOc1ccc2cc(-c3ccccn3)c(=O)oc2c1,-35,-3,-7,60*,-1,100,95

# Assay outcomes as filed in PubChem.
